From ChEMBL document CHEMBL3865799, “Synthesis of a series of novel dihydroartemisinin monomers and dimers containing chalcone as a linker and their anticancer activity” (Eur J Med Chem, 2016)
Calls of active or inactive are those of the source. The calls are words filed in the database; no cut-off is given here.

How the values were obtained:
[1] = tested on: Vero; test: Selectivity index, ratio of IC50 for African green monkey Vero cells to IC50 for human PC3 cells; type: functional
Outline: (§1)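 Suspension cells were seeded at 1.5 × 10^4 per well and adherent lines at 70–75% confluence, then exposed to a range of concentrations. MTT was added 3 h before the end, formazan dissolved in DMSO, and OD read at 570 nm (reference 620 nm). Growth inhibition was taken relative to untreated cells. IC50 came from the MTT data; SI = IC50 in Vero cells / IC50 in the tumour line.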

[2] = Cell cycle arrest in human HL60 cells assessed as accumulation at S phase at 5 uM after 24 hrs by propidium iodide-DNA fluorescence based FACS analysis (reference value: 53 %); type: functional; conditions: HL-60
Outline: (§2)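 HL-60 cells seeded at 0.5 × 10^6 cells/ml, exposed 24 h to compound (DMSO vehicle, <0.2% v/v). Pelleted at 400×g, PBS-washed, fixed in 70% ethanol at 4 °C overnight. RNase A treatment at 37 °C for 1.30 h, then propidium iodide staining for 20 min. Flow cytometry on 10,000 events, FL2-A vs FL2-W; subG0 (apoptotic) and phase populations gated.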

[3] = Cytotoxicity against human LS180 cells assessed as cell growth inhibition at 50 uM after 48 hrs by MTT assay; type: functional; conditions: LS180, 48 h, read-out: GI
Outline: (§3)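 Adherent lines at 70–75% confluence, grown at 37 °C in 5% CO2 with 10% FCS. Exposed 48 h to compound in DMSO (vehicle <0.2% v/v). MTT dye added 3 h before termination; formazan dissolved in DMSO, OD 570 nm with 620 nm reference. Growth inhibition expressed as % of untreated; IC50 taken from the dose series.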

[4] = Cell cycle arrest in human HL60 cells assessed as accumulation at subG0 phase at 5 uM after 24 hrs by propidium iodide-DNA fluorescence based FACS analysis (reference value: 5 %); type: functional; conditions: HL-60; outline: as §2
[5] = Cytotoxicity against human HL60 cells assessed as cell growth inhibition at 30 uM after 48 hrs by MTT assay; type: functional; conditions: HL-60, 48 h, read-out: GI
Outline: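 HL-60 suspension cells, 1.5 × 10^4 per well, grown at 37 °C in 5% CO2 with 10% FCS. Treated 48 h with compound in DMSO (vehicle <0.2% v/v). MTT added 3 h before the end. Formazan dissolved in DMSO and read at 570 nm (reference 620 nm). % growth inhibition computed against untreated cells; IC50 taken from the concentration series.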

[6] = tested on: HL-60; test: Induction of apoptosis in human HL60 cells assessed as morphological alterations after 24 hrs by hoechst 33258 staining-based microscopic analysis; type: functional, cell-based
Outline: (§4)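 HL-60 cells at 0.5 × 10^6/ml were treated for 24 h with […] compound in DMSO vehicle (<0.2%). Cells were fixed in cold acetic acid:methanol (1:3) for 1 h on ice, spread on slides and air-dried overnight. Slides were stained with Hoechst 33258 for 30 min, mounted in glycerol:PBS and viewed by fluorescence microscopy at 20×. Morphology was checked by phase contrast. One of three experiments shown.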

[7] = Lipophilicity, log P of the compound; type: physicochemical; conditions: octanol/water
[8] = tested on: HL-60; test: Induction of apoptosis in human HL60 cells assessed as condensation of nuclei after 24 hrs by hoechst 33258 staining-based microscopic analysis; type: functional, cell-based; outline: as §4
[9] = Cell cycle arrest in human HL60 cells assessed as accumulation at G1 phase at 0.5 uM after 24 hrs by propidium iodide-DNA fluorescence based FACS analysis (reference value: 46 %); type: functional; conditions: HL-60; outline: as §2
[10] = Selectivity index, ratio of IC50 for African green monkey Vero cells to IC50 for human LS180 cells; type: functional; outline: as §1
[11] = tested on: HL-60; test: Induction of apoptosis in human HL60 cells assessed as blebs formation after 24 hrs phase contrast microscopic analysis; type: functional, cell-based
Outline: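 HL-60 cells at 0.5 × 10^6 cells/ml treated 24 h with compound at 0.2, 0.5, 1 or 5 (DMSO vehicle). Treated and control cells photographed under a phase contrast microscope at 20× and scored for morphology.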

[12] = Cytotoxicity against human LS180 cells assessed as cell growth inhibition at 1 uM after 48 hrs by MTT assay; type: functional; conditions: LS180, 48 h, read-out: GI; outline: as §3
[13] = Cytotoxicity against human LS180 cells assessed as cell growth inhibition at 10 uM after 48 hrs by MTT assay; type: functional; conditions: LS180, 48 h, read-out: GI; outline: as §3
[14] = Cell cycle arrest in human HL60 cells assessed as accumulation at subG0 phase at 0.5 uM after 24 hrs by propidium iodide-DNA fluorescence based FACS analysis (reference value: 5 %); type: functional; conditions: HL-60; outline: as §2
[15] = Cytotoxicity against human LS180 cells assessed as cell growth inhibition at 0.5 uM after 48 hrs by MTT assay; type: functional; conditions: LS180, 48 h, read-out: GI; outline: as §3
[16] = Cytotoxicity against human MIAPaCa2 cells assessed as cell growth inhibition at 0.5 uM after 48 hrs by MTT assay; type: functional; conditions: MIA PaCa-2, 48 h, read-out: GI; outline: as §3
[17] = Aqueous solubility of the compound at pH 7; type: physicochemical
[18] = Cell cycle arrest in human HL60 cells assessed as accumulation at subG0 phase at 0.2 uM after 24 hrs by propidium iodide-DNA fluorescence based FACS analysis (reference value: 5 %); type: functional; conditions: HL-60; outline: as §2
[19] = Cell cycle arrest in human HL60 cells assessed as accumulation at subG0 phase after 24 hrs by propidium iodide-DNA fluorescence based FACS analysis; type: functional; conditions: HL-60; outline: as §2
[20] = Lipophilicity, log P of the compound at pH 7; type: physicochemical; conditions: buffer
[21] = Cytotoxicity against human HepG2 cells assessed as cell growth inhibition at 10 uM after 48 hrs by MTT assay; type: functional; conditions: HepG2, 48 h, read-out: GI; outline: as §3
[22] = tested on: HL-60; test: Induction of apoptosis in human HL60 cells assessed as induction of apoptotic bodies at 0.5 uM after 24 hrs by hoechst 33258 staining-based microscopic analysis; type: functional, cell-based; outline: as §4
[23] = Cytotoxicity against human PC3 cells assessed as cell growth inhibition at 10 uM after 48 hrs by MTT assay; type: functional; conditions: PC-3, 48 h, read-out: GI; outline: as §3
[24] = Cytotoxicity against human HepG2 cells assessed as cell growth inhibition at 0.5 uM after 48 hrs by MTT assay; type: functional; conditions: HepG2, 48 h, read-out: GI; outline: as §3
[25] = Cytotoxicity against human PC3 cells assessed as cell growth inhibition at 0.5 uM after 48 hrs by MTT assay; type: functional; conditions: PC-3, 48 h, read-out: GI; outline: as §3
[26] = Cell cycle arrest in human HL60 cells assessed as accumulation at G1 phase at 5 uM after 24 hrs by propidium iodide-DNA fluorescence based FACS analysis (reference value: 46 %); type: functional; conditions: HL-60; outline: as §2
[27] = Cell cycle arrest in human HL60 cells assessed as accumulation at G2 phase at 0.2 uM after 24 hrs by propidium iodide-DNA fluorescence based FACS analysis (reference value: 1 %); type: functional; conditions: HL-60; outline: as §2
[28] = Cytotoxicity against human HepG2 cells assessed as cell growth inhibition at 1 uM after 48 hrs by MTT assay; type: functional; conditions: HepG2, 48 h, read-out: GI; outline: as §3
[29] = Cytotoxicity against human MIAPaCa2 cells assessed as cell growth inhibition at 1 uM after 48 hrs by MTT assay; type: functional; conditions: MIA PaCa-2, 48 h, read-out: GI; outline: as §3
[30] = Cytotoxicity against human PC3 cells assessed as cell growth inhibition at 1 uM after 48 hrs by MTT assay; type: functional; conditions: PC-3, 48 h, read-out: GI; outline: as §3
[31] = Cell cycle arrest in human HL60 cells assessed as accumulation at subG0 phase at 5 uM after 24 hrs by propidium iodide-DNA fluorescence based FACS analysis (reference value: 5 %); conditions: HL-60

C[C@H]1[C@@H](OCCOc2cccc(C(=O)/C=C/c3ccc(O)cc3)c2)O[C@@H]2O[C@@]3(C)CC[C@H]4[C@H](C)CC[C@@H]1[C@@]24OO3
Ratio IC50 [1]: 80 | Activity [2]: 20% | inhibition of growth at 50 µM [3]: 35.2% | Activity [4]: 70% | inhibition of growth at 30 µM [5]: 93.3% | Activity [6]: Dose-dependent effect | logP [7]: 6.33 | Activity [8]: Dose-dependent effect | Activity [9]: 54% | Ratio IC50 [10]: >200 | Activity [11]: Dose-dependent effect | inhibition of growth at 1 µM [12]: 24.7% | inhibition of growth at 10 µM [13]: 27.2% | Activity [14]: 9% | inhibition of growth at 0.5 µM [15]: 21.7% | inhibition of growth at 0.5 µM [16]: 12.7% | solubility [17]: > 100 µg/mL | Activity [18]: 4% | Activity [19]: Dose-dependent effect | logP [20]: -5.96 | inhibition of growth at 10 µM [21]: 37.7% | Activity [22]: Active | inhibition of growth at 10 µM [23]: 29.6% | inhibition of growth at 0.5 µM [24]: 25.2% | inhibition of growth at 0.5 µM [25]: 15.2% | Activity [26]: 64% | Activity [27]: 6% | inhibition of growth at 1 µM [28]: 29.6% | inhibition of growth at 1 µM [29]: 13% | inhibition of growth at 1 µM [30]: 22.8%

C[C@H]1[C@@H](OCCOc2ccc(/C=C/C(=O)c3ccc(O)cc3)cc2)O[C@@H]2O[C@@]3(C)CC[C@H]4[C@H](C)CC[C@@H]1[C@@]24OO3
Ratio IC50 [1]: 82 | Activity [2]: 35% | inhibition of growth at 50 µM [3]: 75.2% | Activity [4]: 95% | inhibition of growth at 30 µM [5]: 90.1% | Activity [6]: Dose-dependent effect | logP [7]: 6.33 | Activity [8]: Dose-dependent effect | Activity [9]: 59% | Ratio IC50 [10]: 96 | Activity [11]: Dose-dependent effect | inhibition of growth at 1 µM [12]: 36.5% | inhibition of growth at 10 µM [13]: 36.6% | Activity [14]: 28% | inhibition of growth at 0.5 µM [15]: 32.2% | inhibition of growth at 0.5 µM [16]: 6.2% | solubility [17]: > 100 µg/mL | Activity [18]: 4% | Activity [19]: Dose-dependent effect | logP [20]: -5.96 | inhibition of growth at 10 µM [21]: 60.4% | Activity [22]: Active | inhibition of growth at 10 µM [23]: 41.5% | inhibition of growth at 0.5 µM [24]: 20.2% | Activity [31]: 95% | inhibition of growth at 0.5 µM [25]: 19.3% | Activity [26]: 55% | Activity [27]: 5% | inhibition of growth at 1 µM [28]: 23.8% | inhibition of growth at 1 µM [29]: 9.1% | inhibition of growth at 1 µM [30]: 25.4%

C[C@H]1[C@@H](O)O[C@@H]2O[C@@]3(C)CC[C@H]4[C@H](C)CC[C@@H]1[C@@]24OO3 [ARTENIMOL]
Ratio IC50 [1]: 25 | Activity [2]: 20% | inhibition of growth at 50 µM [3]: 42% | Activity [4]: 27% | inhibition of growth at 30 µM [5]: 91% | Activity [9]: 58% | Ratio IC50 [10]: 19 | Activity [14]: 8% | Activity [18]: 6% | Activity [31]: 27% | Activity [26]: 75% | Activity [27]: 2%
